Activity calls are given as the source filed them. The calls are words filed in the database; no cut-off is given here.
Legend:
[1] = biological target: Voltage-gated inwardly rectifying potassium channel KCNH2 (Homo sapiens, UniProt Q12809); experiment: Inhibition of radioligand binding to human ERG expressed in HEK293 cell membranes by scintillation counting method
[2] = Solubility of the compound in FeSSIF; type: physicochemical
[3] = Intrinsic clearance in mouse liver microsomes assessed per mg protein at 1 uM up to 60 mins; type: ADME, microsome; settings: read-out: CLH
[4] = Stability in mouse hepatocytes assessed compound turnover at 1 uM after 60 mins; type: ADME, cell-based, Hepatocyte; settings: read-out: Drug metabolism
[5] = Drug uptake in C57BL/6J mouse liver at 30 mg/kg, po by LC-MS analysis; type: ADME, organism-based; settings: in vivo
Procedure, shortened: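 Healthy C57BL/6 mice, groups of 15, given a single oral dose (0.3, 1, 3, 10 or 30 mg/kg) in 20% HP-β-CD. Blood drawn at 0.5 h. Three mice per group sacrificed at 0.5, 1, 2, 4 or 7 h, and compound in plasma and liver measured by LC−MS. Values rounded to whole numbers.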

Liver [6] = experiment: Upregulation of IP-10 mRNA expression levels in C57BL/6J mouse liver at 30 mg/kg, po by RT-qPCR analysis (reference value: 1); type: functional
Plasma [7] = experiment: Effect on cytokine profile in C57BL/6J mouse plasma assessed as IL-12p70 levels at 3 mg/kg, po by multiplex assay (reference value: 560 pg/ml); type: functional
Procedure, shortened: (§1)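 Single oral gavage in 20% HP-β-CD to healthy C57BL/6 mice, groups of 15 at 0.3, 1, 3, 10 or 30 mg/kg. Three mice per group sacrificed at 0.5, 1, 2, 4 or 7 h. Plasma and liver cytokines by multiplex, maximum level reported, rounded to nearest multiple of 5.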

Liver [8] = experiment: Effect on cytokine profile in C57BL/6J mouse liver assessed as IFNgamma levels at 3 mg/kg, po by multiplex assay; type: functional; procedure, shortened: as §1
Liver [9] = experiment: Proinflammatory activity in C57BL/6J mouse liver assessed as CXCL-1 levels at 3 mg/kg, po by multiplex assay (reference value: 25 pg/g); type: functional
Plasma [10] = experiment: Proinflammatory activity in C57BL/6J mouse plasma assessed as TNFalpha levels at 1 mg/kg, po by multiplex assay (reference value: 70 pg/ml); type: functional
Plasma [11] = experiment: Proinflammatory activity in C57BL/6J mouse plasma assessed as TNFalpha levels at 3 mg/kg, po by multiplex assay (reference value: 70 pg/ml); type: functional
Liver [12] = experiment: Proinflammatory activity in C57BL/6J mouse liver assessed as TNFalpha levels at 0.3 mg/kg, po by multiplex assay (reference value: 15 pg/g); type: functional
Liver [13] = experiment: Proinflammatory activity in C57BL/6J mouse liver assessed as TNFalpha levels at 1 mg/kg, po by multiplex assay (reference value: 15 pg/g); type: functional, organism-based
Liver [14] = experiment: Anti-inflammatory activity in C57BL/6J mouse liver assessed as IL-10 levels at 0.3 mg/kg, po by multiplex assay (reference value: 2 pg/g); type: functional
Procedure, shortened: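 Mice (C57BL/6) got a single oral dose of 0.3–30 mg/kg in 20% HP-β-CD, in groups of 15. Three per group were sacrificed at 0.5, 1, 2, 4 or 7 h, and liver cytokines were measured by multiplex. Values were rounded to the nearest multiple of 5.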

[15] = AUC (0 to last) in cynomolgus monkey plasma at 30 mg/kg, po by LC-MS analysis; type: ADME, organism-based, Macaca fascicularis; set-up: dose 30 mg/kg, route oral, time 0 - last
Procedure, shortened: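 Healthy cynomolgus monkeys received single oral doses of 1, 3, 9 and 30 mg/kg, with a 2-week wash-out between doses. Systemic compound concentrations were measured by LC–MS at 0.25, 0.5, 1, 2, 4, 8 and 24 h postdose.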

Cynomolgus monkey [16] = experiment: Effect on cytokine profile in cynomolgus monkey plasma assessed as IL-12P70 levels at 9 mg/kg, po after 24 hrs by Luminex assay (reference value: 2.17 pg/ml); type: functional, Macaca fascicularis
Procedure, shortened: (§2)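 Healthy cynomolgus monkeys given single oral doses of 1, 3, 9 and 30 mg/kg, with a 2-week wash-out planned between doses. Systemic cytokine levels in plasma were sampled at 0.5, 1, 2, 4, 9 and 24 h postdose.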

Cynomolgus monkey [17] = experiment: Effect on cytokine profile in cynomolgus monkey plasma assessed as IL-12P70 levels at 30 mg/kg, po after 24 hrs by Luminex assay (reference value: 2.17 pg/ml); type: functional, Macaca fascicularis; procedure, shortened: as §2
Cynomolgus monkey [18] = experiment: Effect on cytokine profile in cynomolgus monkey plasma assessed as IL-15 levels at 1 mg/kg, po after 24 hrs by Luminex assay (reference value: 20 pg/ml); type: functional, Macaca fascicularis; procedure, shortened: as §2
Cynomolgus monkey [19] = experiment: Proinflammatory activity in cynomolgus monkey plasma assessed as TNFalpha levels at 30 mg/kg, po after 24 hrs by Luminex assay (reference value: 285 pg/ml); type: functional, Macaca fascicularis
Cynomolgus monkey [20] = experiment: Proinflammatory activity in cynomolgus monkey plasma assessed as IL-6 levels at 1 mg/kg, po after 24 hrs by Luminex assay (reference value: 80 pg/ml); type: functional, Macaca fascicularis
Cynomolgus monkey [21] = experiment: Proinflammatory activity in cynomolgus monkey plasma assessed as IL-6 levels at 9 mg/kg, po after 24 hrs by Luminex assay (reference value: 80 pg/ml); type: functional, Macaca fascicularis
Cynomolgus monkey [22] = experiment: Proinflammatory activity in cynomolgus monkey plasma assessed as IL-8 levels at 30 mg/kg, po after 24 hrs by Luminex assay (reference value: 430 pg/ml); type: functional, Macaca fascicularis
Cynomolgus monkey [23] = experiment: Induction of G-CSF in cynomolgus monkey plasma at 3 mg/kg, po after 24 hrs by Luminex assay (reference value: 85 pg/ml); type: functional, organism-based; settings: Macaca fascicularis; procedure, shortened: as §2
Cynomolgus monkey [24] = experiment: Induction of ISG response in cynomolgus monkey plasma assessed as upregulation of Isg15 mRNA expression at 9 mg/kg, po after 24 hrs by Fluidigm RT-qPCR analysis (reference value: 1); type: functional, Macaca fascicularis
Procedure, shortened: (§3)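 Cynomolgus monkeys, single oral doses of 1, 3, 9 and 30 mg/kg with a planned 2-week wash-out between doses. Systemic ISG (ISG15, Mx1, OAS1) mRNA was measured by Fluidigm RT-qPCR at 1, 2, 4, 8 and 24 h postdose.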

Cynomolgus monkey [25] = experiment: Induction of ISG response in cynomolgus monkey plasma assessed as upregulation of Oas1b mRNA expression at 3 mg/kg, po after 24 hrs by Fluidigm RT-qPCR analysis (reference value: 1); type: functional, Macaca fascicularis; procedure, shortened: as §3
Cynomolgus monkey [26] = experiment: Upregulation of Tlr7 expression in cynomolgus monkey plasma at 1 mg/kg, po after 24 hrs by Fluidigm RT-qPCR analysis (reference value: 1.8); type: functional, Macaca fascicularis
Mus musculus = experiment: Toxicity in C57BL/6J mouse at 30 mg/kg, po after 1 to 2 hrs […]; type: organism-based; settings: in vivo
[27] = biological target: T1, TLR7 and TLR8 (Homo sapiens) (UniProt Q9NYK1+Q9NR97); experiment: Agonist activity at TLR7/8 in human PBMCs co-cultured with primary human hepatocytes infected with HBV genotype C for 12 days assessed as increase in IL-6 levels up to 5 uM measured after 42 days
[28] = biological target: T1, TLR7 and TLR8 (Homo sapiens); experiment: Agonist activity at TLR7/8 in human PBMCs co-cultured with primary human hepatocytes infected with HBV genotype C for 12 days assessed as increase in IL-1beta levels up to 5 uM measured after 42 days

Sequence of Voltage-gated inwardly rectifying potassium channel KCNH2 (Q12809 whole entry): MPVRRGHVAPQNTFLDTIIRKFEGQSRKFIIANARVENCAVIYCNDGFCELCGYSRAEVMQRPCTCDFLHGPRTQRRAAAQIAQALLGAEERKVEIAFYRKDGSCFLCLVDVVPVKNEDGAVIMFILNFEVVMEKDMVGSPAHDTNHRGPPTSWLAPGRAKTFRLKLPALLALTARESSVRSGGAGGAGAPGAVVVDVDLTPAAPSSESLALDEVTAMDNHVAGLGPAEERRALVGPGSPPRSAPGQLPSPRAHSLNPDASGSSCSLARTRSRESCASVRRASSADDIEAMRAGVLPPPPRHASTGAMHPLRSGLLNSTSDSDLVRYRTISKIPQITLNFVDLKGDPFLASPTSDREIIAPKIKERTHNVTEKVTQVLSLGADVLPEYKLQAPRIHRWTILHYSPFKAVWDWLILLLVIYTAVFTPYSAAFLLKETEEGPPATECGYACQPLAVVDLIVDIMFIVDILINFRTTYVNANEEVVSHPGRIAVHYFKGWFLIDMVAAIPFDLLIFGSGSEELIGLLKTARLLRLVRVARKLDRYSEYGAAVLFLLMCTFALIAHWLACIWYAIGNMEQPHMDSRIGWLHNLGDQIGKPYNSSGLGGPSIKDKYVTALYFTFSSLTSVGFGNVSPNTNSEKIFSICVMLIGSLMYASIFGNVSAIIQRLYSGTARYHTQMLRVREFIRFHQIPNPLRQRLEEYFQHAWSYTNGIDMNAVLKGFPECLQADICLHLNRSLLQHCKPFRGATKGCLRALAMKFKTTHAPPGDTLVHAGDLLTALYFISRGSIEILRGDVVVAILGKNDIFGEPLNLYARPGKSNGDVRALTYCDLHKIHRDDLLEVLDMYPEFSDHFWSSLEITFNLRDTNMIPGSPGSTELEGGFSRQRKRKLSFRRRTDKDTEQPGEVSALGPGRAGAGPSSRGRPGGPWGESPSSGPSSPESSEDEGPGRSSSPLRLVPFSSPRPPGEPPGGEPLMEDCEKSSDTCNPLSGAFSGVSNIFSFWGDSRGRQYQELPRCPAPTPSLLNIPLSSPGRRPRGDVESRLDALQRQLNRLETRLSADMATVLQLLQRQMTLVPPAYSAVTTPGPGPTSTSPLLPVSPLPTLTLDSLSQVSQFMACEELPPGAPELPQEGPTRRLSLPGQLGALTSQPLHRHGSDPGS
T1 sequence (Q9NR97 whole entry, looked up): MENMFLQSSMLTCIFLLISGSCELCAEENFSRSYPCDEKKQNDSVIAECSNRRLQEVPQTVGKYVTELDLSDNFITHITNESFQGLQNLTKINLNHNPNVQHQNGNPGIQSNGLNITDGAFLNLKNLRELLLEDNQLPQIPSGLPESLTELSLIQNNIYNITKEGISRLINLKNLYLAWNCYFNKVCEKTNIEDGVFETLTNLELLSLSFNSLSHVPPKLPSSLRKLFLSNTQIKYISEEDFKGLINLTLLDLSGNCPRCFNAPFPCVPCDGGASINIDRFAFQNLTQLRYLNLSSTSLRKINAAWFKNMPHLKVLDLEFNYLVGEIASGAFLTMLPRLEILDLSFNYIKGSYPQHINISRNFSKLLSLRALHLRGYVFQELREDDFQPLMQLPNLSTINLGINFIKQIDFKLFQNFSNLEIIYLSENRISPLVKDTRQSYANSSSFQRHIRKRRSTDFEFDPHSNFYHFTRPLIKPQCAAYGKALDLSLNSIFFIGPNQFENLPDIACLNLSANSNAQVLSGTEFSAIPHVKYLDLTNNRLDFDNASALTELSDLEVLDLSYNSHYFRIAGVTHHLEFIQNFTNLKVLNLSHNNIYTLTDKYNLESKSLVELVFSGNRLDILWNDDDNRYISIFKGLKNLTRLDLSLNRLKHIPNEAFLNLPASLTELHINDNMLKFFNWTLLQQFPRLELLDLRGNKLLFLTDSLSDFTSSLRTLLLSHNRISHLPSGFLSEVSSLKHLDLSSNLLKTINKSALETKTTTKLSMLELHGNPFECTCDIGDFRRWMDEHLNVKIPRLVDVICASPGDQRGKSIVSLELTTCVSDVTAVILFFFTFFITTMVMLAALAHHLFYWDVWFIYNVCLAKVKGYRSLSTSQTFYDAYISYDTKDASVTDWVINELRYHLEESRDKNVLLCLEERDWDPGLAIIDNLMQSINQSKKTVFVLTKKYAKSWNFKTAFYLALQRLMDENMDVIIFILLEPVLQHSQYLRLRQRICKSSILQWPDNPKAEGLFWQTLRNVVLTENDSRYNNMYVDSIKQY
T1 sequence (Q9NYK1 whole entry, looked up): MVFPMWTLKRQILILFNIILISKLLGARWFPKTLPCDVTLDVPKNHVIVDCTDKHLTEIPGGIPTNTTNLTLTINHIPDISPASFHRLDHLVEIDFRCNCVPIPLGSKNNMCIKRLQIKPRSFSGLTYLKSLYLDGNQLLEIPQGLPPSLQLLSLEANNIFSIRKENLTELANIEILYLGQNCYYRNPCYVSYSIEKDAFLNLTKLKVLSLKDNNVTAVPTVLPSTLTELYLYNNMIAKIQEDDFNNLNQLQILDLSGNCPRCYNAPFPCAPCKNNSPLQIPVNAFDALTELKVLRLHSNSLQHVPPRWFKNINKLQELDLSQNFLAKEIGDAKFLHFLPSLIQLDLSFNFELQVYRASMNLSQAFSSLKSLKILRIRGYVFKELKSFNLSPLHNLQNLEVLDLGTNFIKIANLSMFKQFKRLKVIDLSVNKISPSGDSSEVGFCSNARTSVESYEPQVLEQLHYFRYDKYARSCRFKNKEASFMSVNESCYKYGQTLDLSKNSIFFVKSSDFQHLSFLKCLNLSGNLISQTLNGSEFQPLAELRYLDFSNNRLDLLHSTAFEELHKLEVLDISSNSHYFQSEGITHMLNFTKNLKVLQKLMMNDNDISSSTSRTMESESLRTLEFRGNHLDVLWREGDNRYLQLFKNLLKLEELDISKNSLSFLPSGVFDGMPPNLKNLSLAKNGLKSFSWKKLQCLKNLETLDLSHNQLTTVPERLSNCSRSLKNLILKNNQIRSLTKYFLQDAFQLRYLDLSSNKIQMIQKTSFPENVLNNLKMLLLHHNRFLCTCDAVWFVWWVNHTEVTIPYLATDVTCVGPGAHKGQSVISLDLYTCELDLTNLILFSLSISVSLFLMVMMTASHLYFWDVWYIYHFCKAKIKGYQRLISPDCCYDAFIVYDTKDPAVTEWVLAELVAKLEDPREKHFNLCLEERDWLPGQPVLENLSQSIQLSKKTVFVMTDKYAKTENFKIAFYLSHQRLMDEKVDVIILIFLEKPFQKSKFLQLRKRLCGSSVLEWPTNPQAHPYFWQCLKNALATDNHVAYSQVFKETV

With `CCC[C@@H](CCO)Nc1nc(N)nc2c(F)cccc12` the IC50 [1] was over 10 µM, the solubility [2] was over 4000 µg/mL and the microsomal CLint at 1 µM [3] was 100 µL/min/mg. The metabolised at 1 h, 1 µM [4] was 99%, the Drug uptake [5] was 462 ng/g and the “fold change (FC)” value (Liver [6]) was 1180. It also gave an Activity (Plasma [7]) of 330 pg/mL, an Activity (Liver [8]) of 150 pg/g and an Activity (Liver [9]) of 35575 pg/g. For the same compound, the Activity (Plasma [10]) was 335 pg/mL, the Activity (Plasma [11]) was 1665 pg/mL and the Activity (Liver [12]) was 1945 pg/g. The Activity (Liver [13]) was “Below limit of detection”, the Activity (Liver [14]) was 730 pg/g and the AUC(0-t) [15] was 5200 ng·h/mL. It also gave an Activity (Cynomolgus monkey [16]) of 3.8 pg/mL, an Activity (Cynomolgus monkey [17]) of 10.1 pg/mL and an Activity (Cynomolgus monkey [18]) of 20 pg/mL. For the same compound, the Activity (Cynomolgus monkey [19]) was 2990 pg/mL, the Activity (Cynomolgus monkey [20]) was 75 pg/mL and the Activity (Cynomolgus monkey [21]) was 2265 pg/mL. The Activity (Cynomolgus monkey [22]) was 1840 pg/mL, the Activity (Cynomolgus monkey [23]) was “Below limit of detection” and the “fold change (FC)” value (Cynomolgus monkey [24]) was 560. For the same compound, the “fold change (FC)” value (Cynomolgus monkey [25]) was 265, the “fold change (FC)” value (Cynomolgus monkey [26]) was 4.8 and the Activity (Mus musculus) was “Toxic”. The Activity [27] was “Active” and the Activity [28] was “Active”.

Source: ChEMBL document CHEMBL4130635, “2,4-Diaminoquinazolines as Dual Toll-like Receptor (TLR) 7/8 Modulators for the Treatment of Hepatitis B Virus” (J Med Chem, 2018)
